Active and inactive are the calls of the source. The rule behind the calls is not given here.
How the values were obtained:
A549 [1] = experiment: Effect on sphingolipidome in human A549 cells assessed as increase in dihydroceramide per 10^6 cells at 10 uM after 24 hrs by UPLC-TOF analysis relative to control (reference value: 6.5 +/- 0.42 pmol/10^6 cells); assay type: functional
Method in brief: (§1)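 Cells incubated with compound at 10 µM, 24 h (A549) or 14 h (HCT116); lipids then extracted and profiled. Long-chain bases and phosphates were read by LC-MS/MS (positive electrospray, selected reaction monitoring, C17-dihydrosphingosine and C17-dihydrosphingosine-1-phosphate transitions monitored). Amounts expressed as pmol per 10⁶ cells. Mean ± SD of triplicates; unpaired two-tailed t-test versus control.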

A549 [2] = experiment: Effect on sphingolipidome in human A549 cells assessed as increase in total ceramides at 10 uM after 24 hrs by UPLC-TOF analysis; assay type: functional, cell-based; method in brief: as §1
[3] = target: T1, Sphingolipid delta(4)-desaturase DES1 (Homo sapiens) (UniProt O15121); experiment: Inhibition of Des1 in human A549 cells assessed as formation of CerC6NBD from dhCerC6NBD at =>100 uM after 4 hrs by HPLC-FD analysis; assay type: cell-based
T1 sequence (whole entry): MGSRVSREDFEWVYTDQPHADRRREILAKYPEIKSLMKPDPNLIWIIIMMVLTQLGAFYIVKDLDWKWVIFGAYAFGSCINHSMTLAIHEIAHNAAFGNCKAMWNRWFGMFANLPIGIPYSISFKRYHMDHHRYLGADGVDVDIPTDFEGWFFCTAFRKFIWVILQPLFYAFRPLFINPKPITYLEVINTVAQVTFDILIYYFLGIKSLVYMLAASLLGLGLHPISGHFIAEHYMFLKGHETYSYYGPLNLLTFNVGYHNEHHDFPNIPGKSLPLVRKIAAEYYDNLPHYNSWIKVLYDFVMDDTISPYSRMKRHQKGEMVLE
Method in brief: (§2)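 Des1 activity in A549 and HCT116 cells: intact cells seeded 2×10⁵/well and incubated 4 h with dhCerC6NBD and compound. Dose–response used cell lysates incubated 4 h with 10 µM dhCerC6NBD plus graded compound. CerC6NBD measured by HPLC with fluorescence detection. IC50 from sigmoidal variable-slope regression; mean ± SD, three experiments in triplicate.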

[4] = target: Neutral ceramidase (Homo sapiens) (UniProt Q9NR71); experiment: Inhibition of nCDase in Moh.pAS cells using CerC12NBD as substrate after 1 hr by HPLC-FD analysis; assay type: cell-based
Chain of Neutral ceramidase (Homo sapiens) (Q9NR71 whole entry): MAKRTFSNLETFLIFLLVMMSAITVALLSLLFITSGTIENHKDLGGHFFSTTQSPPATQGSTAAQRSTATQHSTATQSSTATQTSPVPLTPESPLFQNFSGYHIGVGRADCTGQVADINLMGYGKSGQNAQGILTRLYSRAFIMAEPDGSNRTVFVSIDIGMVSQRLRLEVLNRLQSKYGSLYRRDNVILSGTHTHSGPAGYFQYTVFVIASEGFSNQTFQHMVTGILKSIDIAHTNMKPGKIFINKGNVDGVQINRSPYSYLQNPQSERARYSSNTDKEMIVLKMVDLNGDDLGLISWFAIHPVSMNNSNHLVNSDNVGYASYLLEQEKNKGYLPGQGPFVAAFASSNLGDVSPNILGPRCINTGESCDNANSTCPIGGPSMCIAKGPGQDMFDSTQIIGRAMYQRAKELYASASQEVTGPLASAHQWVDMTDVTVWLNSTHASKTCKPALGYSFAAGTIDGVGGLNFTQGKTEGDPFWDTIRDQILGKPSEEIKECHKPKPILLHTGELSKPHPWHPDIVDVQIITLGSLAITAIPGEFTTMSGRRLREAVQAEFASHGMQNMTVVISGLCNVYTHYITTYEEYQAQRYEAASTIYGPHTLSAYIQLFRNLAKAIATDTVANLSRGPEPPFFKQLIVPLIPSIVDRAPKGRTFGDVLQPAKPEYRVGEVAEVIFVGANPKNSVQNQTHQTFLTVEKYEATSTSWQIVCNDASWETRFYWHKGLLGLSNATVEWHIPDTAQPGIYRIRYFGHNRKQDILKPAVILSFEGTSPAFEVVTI
Method in brief: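 Moh. pAS cells transfected to overexpress neutral ceramidase. Lysates (sonicated in 1 mM Tris–HCl, 0.1 mM EDTA, pH 7.5) incubated 1 h, 37 °C, with 5 µM CerC12NBD in 25 mM Tris–HCl pH 7.5, 1% sodium cholate, ±50 µM compound. Intact cells treated 4 h with 50 µM compound before lysis and assay. Read-out HPLC-fluorescence.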

[5] = target: T1, Sphingolipid delta(4)-desaturase DES1 (Homo sapiens); experiment: Inhibition of Des1 in human HCT116 cells assessed as formation of CerC6NBD from dhCerC6NBD at =>100 uM after 4 hrs by HPLC-FD analysis; assay type: cell-based; settings: HCT-116; method in brief: as §2
HCT-116 [6] = experiment: Effect on sphingolipidome in human HCT116 cells assessed as reduction in glucosylceramides per 10^6 cells at 10 uM after 14 hrs by UPLC-TOF analysis relative to control; assay type: functional, cell-based; method in brief: as §1
HCT-116 [7] = experiment: Effect on sphingolipidome in human HCT116 cells assessed as sphingosine-1-phosphate level per 10^6 cells at 10 uM after 14 hrs by UPLC-TOF analysis (reference value: 1.49 +/- 0.70/10^6 cells); assay type: functional; method in brief: as §1
HCT-116 [8] = experiment: Effect on sphingolipidome in human HCT116 cells assessed as reduction in C16-sphingomyelin per 10^6 cells at 10 uM after 14 hrs by UPLC-TOF analysis relative to control; assay type: functional, cell-based; method in brief: as §1
[9] = target: T2, Sphingolipid delta(4)-desaturase DES1 (Homo sapiens, UniProt O15121); experiment: Inhibition of Des1 in human A549 cells assessed as formation of CerC6NBD from dhCerC6NBD after 4 hrs by HPLC-FD analysis
T2 sequence (O15121 whole entry): T1 sequence (whole entry)

A549 [10] = experiment: Effect on sphingolipidome in human A549 cells assessed as increase in C18-ceramide per 10^6 cells at 10 uM after 24 hrs by UPLC-TOF analysis (reference value: 4.8 +/- 0.5 pmol/10^6 cells); assay type: functional; method in brief: as §1
HCT-116 [11] = experiment: Induction of apoptosis in human HCT116 cells at 15 uM after 14 hrs by Annexin V-propidium iodide staining based flow cytometry; assay type: functional, cell-based
Method in brief: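 HCT116 (clone 40–16) in low-glucose DMEM with 10% FBS and 1% penicillin–streptomycin, seeded 2.5×10⁵ cells/mL. After 24 h, medium replaced with compound-containing medium; ethanol vehicle to controls. After incubation, cells PBS-washed, trypsinized, stained with Annexin V and propidium iodide, analysed by flow cytometry. Mean ± SD, 3 experiments in triplicate.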

HCT-116 [12] = experiment: Effect on sphingolipidome in human HCT116 cells assessed as reduction in sphingomyelins per 10^6 cells at 10 uM after 14 hrs by UPLC-TOF analysis relative to control; assay type: functional, cell-based; method in brief: as §1
HCT-116 [13] = experiment: Effect on sphingolipidome in human HCT116 cells assessed as reduction in C24-ceramide per 10^6 cells at 10 uM after 14 hrs by UPLC-TOF analysis relative to control; assay type: functional, cell-based; method in brief: as §1
HCT-116 [14] = experiment: Effect on sphingolipidome in human HCT116 cells assessed as increase in dihydrosphingomyelins per 10^6 cells at 10 uM after 14 hrs by UPLC-TOF analysis relative to control; assay type: functional, cell-based; method in brief: as §1
HCT-116 [15] = experiment: Effect on sphingolipidome in human HCT116 cells assessed as increase in glucosyldihydroceramides per 10^6 cells at 10 uM after 14 hrs by UPLC-TOF analysis relative to control; assay type: functional, cell-based; method in brief: as §1
HCT-116 [16] = experiment: Effect on sphingolipidome in human HCT116 cells assessed as increase in C18-ceramide per 10^6 cells at 10 uM after 14 hrs by UPLC-TOF analysis relative to control (reference value: 3.9 +/- 0.3 pmol/10^6 cells); assay type: functional; method in brief: as §1
HCT-116 [17] = experiment: Effect on sphingolipidome in human HCT116 cells assessed as dihydrosphingosine-1-phosphate level per 10^6 cells at 10 uM after 14 hrs […] relative to control; assay type: functional, cell-based
HCT-116 [18] = experiment: Induction of […] in human HCT116 cells at 20 uM after 14 hrs by Annexin V-propidium iodide staining based flow cytometry; assay type: functional
A549 [19] = experiment: Effect on sphingolipidome in human A549 cells assessed as increase in dihydroceramide per 10^6 cells at 10 uM after 24 hrs by UPLC-TOF analysis relative to control; assay type: functional; method in brief: as §1
HCT-116 [20] = experiment: Effect on sphingolipidome in human HCT116 cells assessed as increase in dihydroceramide per 10^6 cells at 10 uM after 14 hrs by UPLC-TOF analysis relative to control; assay type: functional; method in brief: as §1

Q: How did the Activity (A549 [1]) turn out when `CCCCCCCCCCCCCS/C=C/[C@H](CO)NC(=O)c1ccc(C(C)(C)C)cc1` was run?
A: inactive

Q: And the Activity (A549 [2])?
A: inactive

Q: And the inhibition [3]?
A: 50%

Q: And the inhibition [4]?
A: inactive

Q: And the inhibition [5]?
A: 50%

Q: For `CCCCCCCCCCCCCS/C=C/[C@H](CO)NC(=O)CCCCCCC`, which Activity (HCT-116 [6]) is on record?
A: Active

Q: What about the Activity (HCT-116 [7]) of the same compound?
A: 1.25 pmol

Q: And the Activity (HCT-116 [8])?
A: Active

Q: And the IC50 [9]?
A: 18.1 µM

Q: And the Activity (A549 [10])?
A: 11.5 pmol

Q: What about the Activity (HCT-116 [11]) of the same compound?
A: Active

Q: What about the Activity (HCT-116 [12]) of the same compound?
A: Active

Q: What about the Activity (A549 [1]) of the same compound?
A: 22.9 pmol

Q: And the Activity (A549 [2])?
A: inactive

Q: What about the inhibition [4] of the same compound?
A: inactive

Q: What about the Activity (HCT-116 [13]) of the same compound?
A: Active

Q: And the Activity (HCT-116 [14])?
A: Active

Q: What about the Activity (HCT-116 [15]) of the same compound?
A: Active

Q: And the Activity (HCT-116 [16])?
A: 16 pmol

Q: And the Activity (HCT-116 [17])?
A: inactive

Q: What about the Activity (HCT-116 [18]) of the same compound?
A: inactive

Q: What about the “fold change (FC)” value (A549 [19]) of the same compound?
A: 3.5

Q: And the “fold change (FC)” value (HCT-116 [20])?
A: 8.5

Q: Which results are given for `CCCCCCCCCCCCCS/C=C/[C@H](CO)NC(=O)C(C)(C)C`?
A: Activity (HCT-116 [6]): Active; Activity (HCT-116 [7]): 2.17 pmol; Activity (HCT-116 [8]): Active; Activity (A549 [10]): 7 pmol; Activity (HCT-116 [11]): Active; Activity (HCT-116 [12]): Active; Activity (A549 [1]): 12.4 pmol; Activity (A549 [2]): inactive; inhibition [3]: 50%; inhibition [4]: inactive; Activity (HCT-116 [13]): Active; Activity (HCT-116 [14]): Active; Activity (HCT-116 [15]): Active; Activity (HCT-116 [16]): 10.8 pmol; Activity (HCT-116 [17]): inactive; Activity (HCT-116 [18]): inactive; inhibition [5]: 50%; fold change (FC) (A549 [19]): 1.9; fold change (FC) (HCT-116 [20]): 4.5
